Here are results for 15 compounds from ChEMBL document CHEMBL1127431, “Cholinergic agents structurally related to furtrethonium. 2. Synthesis and antimuscarinic activity of a series of N-[5-[(1'-substituted-acetoxy) methyl]-2-furfuryl]dialkylamines” (J Med Chem, 1994).

For test [1], the target named is Muscarinic acetylcholine receptor M3 (Rattus norvegicus) (UniProt P08483). The test can be described thus: In vitro antimuscarinic activity against the M3 muscarinic receptor subtype in rat bladder. In short, it runs like this:
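Rat urinary detrusor strips (extratrigonal, 1 cm × 2 mm), fasted overnight, isotonic recording at 1 g resting tension; 30–45 min equilibration. Cumulative furtrethonium curves in 0.5 log-unit increments, repeated until two matched, then final curve after ≥30 min with test compound. E50 by four-parameter logistic fit; pKb = log(DR−1) − log[B], mean ± SE.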

For test [2] the target is unchanged. Put plainly: In vitro antimuscarinic activity against the M3 muscarinic receptor subtype in rat ileum. The test is classed as tissue-based. In short, it runs like this: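 Rat longitudinal ileum segments (~2 cm), fasted overnight, isotonic recording at 0.5 g resting tension; 30–45 min equilibration. Cumulative furtrethonium curves in 0.5 log-unit increments, repeated until two matched, then final curve after ≥30 min with test compound. E50 by four-parameter logistic fit; pKb = log(DR−1) − log[B], mean ± SE.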

The target in test [3] is T1, Muscarinic acetylcholine receptor M2 (Homo sapiens) (UniProt P08172).
T1 sequence (whole entry): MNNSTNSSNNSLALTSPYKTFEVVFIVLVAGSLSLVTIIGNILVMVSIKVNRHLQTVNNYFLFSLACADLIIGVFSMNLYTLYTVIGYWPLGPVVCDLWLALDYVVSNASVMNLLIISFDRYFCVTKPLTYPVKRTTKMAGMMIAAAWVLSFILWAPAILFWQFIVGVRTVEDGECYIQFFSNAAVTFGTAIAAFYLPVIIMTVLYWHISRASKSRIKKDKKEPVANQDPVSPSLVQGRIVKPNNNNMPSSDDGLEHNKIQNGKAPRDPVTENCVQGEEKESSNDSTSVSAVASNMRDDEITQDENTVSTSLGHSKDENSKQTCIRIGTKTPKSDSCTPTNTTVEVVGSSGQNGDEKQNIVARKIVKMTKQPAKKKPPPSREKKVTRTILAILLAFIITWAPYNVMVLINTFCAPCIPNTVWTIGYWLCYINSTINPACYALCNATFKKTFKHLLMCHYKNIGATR
Put plainly: In vitro antimuscarinic activity against the M2 muscarinic receptor subtype in guinea pig atria. Conditions: Cavia porcellus; target entry is the homologue from another species. In short, it runs like this:
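Guinea pig atria (both), fasted overnight, resting tension 1 g, force recorded; 30–45 min equilibration. Cumulative carbachol curves in 0.25 log-unit increments, repeated until two matched, then final curve after ≥30 min with test compound. E50 from four-parameter logistic fit; pKb = log(DR−1) − log[B], mean ± SE.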

SMILES strings stand for the structures.

Chain of Muscarinic acetylcholine receptor M3 (Rattus norvegicus) (P08483 whole entry, looked up): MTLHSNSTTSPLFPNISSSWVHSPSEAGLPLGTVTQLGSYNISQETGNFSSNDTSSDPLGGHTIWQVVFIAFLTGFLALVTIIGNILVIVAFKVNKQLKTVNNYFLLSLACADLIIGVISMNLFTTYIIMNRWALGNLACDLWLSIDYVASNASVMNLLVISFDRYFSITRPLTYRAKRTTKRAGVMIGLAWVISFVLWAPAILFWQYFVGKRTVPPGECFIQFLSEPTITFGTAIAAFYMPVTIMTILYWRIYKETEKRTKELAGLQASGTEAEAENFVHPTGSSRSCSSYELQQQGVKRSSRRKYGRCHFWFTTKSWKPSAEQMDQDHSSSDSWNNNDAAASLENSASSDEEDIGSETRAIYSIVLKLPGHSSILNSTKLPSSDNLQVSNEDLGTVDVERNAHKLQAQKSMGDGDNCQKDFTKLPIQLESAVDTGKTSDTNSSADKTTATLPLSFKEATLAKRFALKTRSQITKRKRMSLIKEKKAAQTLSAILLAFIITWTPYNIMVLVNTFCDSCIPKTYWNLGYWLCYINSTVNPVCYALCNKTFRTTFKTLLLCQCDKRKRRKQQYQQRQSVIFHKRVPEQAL

Consider `CN(C)Cc1ccc(COC(=O)C(c2ccccc2)c2ccccc2)o1`, for which the negative logarithm of the Kb (pKb) (usually −log10 of the Kb, conventionally taken in molar units) in test [1] came out at 6.5; in test [2], 6.5; in test [3], 5.9.
With `CCN(CC)Cc1ccc(COC(=O)C(c2ccccc2)C2CCCCC2)o1` (stereo not given), the negative logarithm of the Kb (pKb) in test [1] is 6; in test [2] it was 6.7; in test [3], < 5.
For `O=C(OCc1ccc(CN2CCOCC2)o1)C(c1ccccc1)C1CCCCC1` (stereo not given) the same measures were 5.7, 5.5 and < 5.
In the case of `CN(C)Cc1ccc(COC(=O)C(c2ccccc2)C2CCCCC2)o1` (stereo not given), the values for the pKb in test [1], in test [2] and in test [3] were 7.2, 7.3 and 5.9, respectively.
For `CN(C)Cc1ccc(COC(=O)C(O)(C2CCCCC2)C2CCCCC2)o1` the same measures were 7.2, 7.1 and < 5.
For `CN(C)Cc1ccc(COC(=O)C2c3ccccc3-c3ccccc32)o1` the same measures were 5.6, 5.8 and 4.8.
In the same order, the values of `O=C(OCc1ccc(CN2CCCCC2)o1)C(c1ccccc1)C1CCCCC1` (stereo not given) are 5.3, 6.3 and < 5.
With `CN(Cc1ccc(COC(=O)C(c2ccccc2)C2CCCCC2)o1)C1CCCCC1` (stereo not given), the pKb is < 5 in test [1], 6.5 in test [2] and < 4.5 in test [3].
Regarding `CCCN(C)Cc1ccc(COC(=O)C(c2ccccc2)C2CCCCC2)o1` (stereo not given), the negative logarithm of the Kb (pKb) in test [1] is 6; in test [2], 6.8; in test [3], < 5.
For `O=C(OCc1ccc(CN2CCCCC2)o1)C(c1ccccc1)c1ccccc1`, the pKb in test [1] is 6.2; in test [2], 6; in test [3] it was < 5.
In the same order, the values of `CCCCCN(C)Cc1ccc(COC(=O)C(c2ccccc2)C2CCCCC2)o1` (stereo not given) are < 5, 6.9 and < 5.
In the same order, the values of `CC(C)N(C)Cc1ccc(COC(=O)C(c2ccccc2)C2CCCCC2)o1` (stereo not given) are 6.7, 7 and 5.
In the same order, the values of `O=C(OCc1ccc(CN2CCC(O)CC2)o1)C(c1ccccc1)C1CCCCC1` (stereo not given) are 6, 6.5 and < 5.
In the case of `CN(C)Cc1ccc(COC(=O)C2c3ccccc3Oc3ccccc32)o1`, the pKb amounted to 6.6 in test [1], 7.1 in test [2] and 6.5 in test [3].
As for `CN(Cc1ccccc1)Cc1ccc(COC(=O)C(c2ccccc2)C2CCCCC2)o1` (stereo not given), the pKb in test [1], in test [2] and in test [3] was < 5 in each case.
